# Laboratory results as given in PubChem BioAssay.
# Unmarked numbers belong to inactive results. Records with an inconclusive call do not appear. Calls of active or inactive are those of the source.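 Rule for the calls, unless noted: active = inhibition over a set limit, the all-compound mean plus 3 SD, in both replicate runs; inconclusive = over that limit in just one replicate run; inactive = at or under that limit in both runs.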
# What was measured:
# [1] = S. cerevisiae growth inhibition in permissive medium (OD615), pilot counter-assay for S. cerevisiae lifespan shortening project, permissive growth control (AID 705;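 active = growth inhibition above 25% in both replicates, a cutoff set 3 SD above the mean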); details: OD615, 24 h, at 10 µM, stronger effect = higher value
# Outline: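 System: engineered DeaD yeast; Medium: permissive raffinose/galactose medium; Compound dosing: 10 µM single dose, 0.25% DMSO; Incubation: 4 h cell pre-growth, 24 h exposure at 30 °C; Technique: OD at 615 nm; Evaluation: growth inhibition from lowered OD615 after 24 h.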
# [2] = S. cerevisiae growth inhibition in restrictive medium, OD615, pilot screen, restrictive growth control, yeast lifespan reduction project (AID 706;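 active = growth inhibition above a set limit, 3 SD over mean compound inhibition, in both replicates, cut at about 43% in these data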;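 note: modified DeaD lifespan yeast strain shifted to restrictive glucose medium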); details: OD615, 48 h, at 10 µM, stronger effect = higher value
# Outline: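 Material: modified S. cerevisiae; buffer or medium: CSMM-D glucose medium; doses: one concentration, 10 µM final, 0.25% DMSO; incubation: 48 h compound exposure at 30 °C; detection: optical density at 615 nm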
# [3] = doxorubicin toxicity protection in MRP-1 cells – H69AR cells, CellTiter-Glo, duplicate, MRP-1 activator project, pilot screen (AID 807;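 active = viability increase at or above a cutoff of the median across tested compounds plus 3 SD, cut at about 8.5% in these data, passing the limit was not always enough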;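 note: compound pretreatment 18-22 h then 72 h combined with doxorubicin; 0% = doxorubicin alone and 100% = vehicle without doxorubicin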); details: H69AR viability with doxorubicin, CellTiter-Glo luminescence; at 10 µM; stronger effect = higher value
# [4] = viability of PTEN-null HCT116 cells – cell-based, HCT116 clonal line, CellTiter-Glo, pilot screen (AID 824;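 active = viability at or below 27.92% in each of two runs, the all-compound median minus 4 SD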;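 note: 0% = 20 µM Hyamine control and 100% = vehicle cell control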); details: HCT116 PTEN-deleted viability, 60 h, at 10 µM, stronger effect = lower value
# [5] = RAM pathway blockade in budding yeast – dse1pr::URA3 reporter, 5-FOA selection, pilot screen (AID 869);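 note: 0% = DMSO wells with no growth and 100% = 10 µM 1-NA-PP1 with full growth; RAM network block rescues cells from 5-FOA so hits raise OD615 growth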; details: S. cerevisiae dse1pr::URA3 5-FOA growth, OD615, 2 d; at 10 µM; stronger effect = higher value; strain carries analog-sensitive mutant Cbk1 kinase
# [6] = RAM signaling pathway blockade in yeast – S. cerevisiae, Pdr1DBD-CYC8 efflux-inhibited sensitized strain, primary screen (AID 1298;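 active = RAM network inhibition above 8.4% in each of two replicates, 3 SD over the compound average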;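 note: 0% = DMSO untreated cells without growth and 100% = 10 µM 1-NA-PP1 full growth; higher means more yeast growth rescued from 5-FOA killing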); details: S. cerevisiae cbk1-as DSE1-URA3 strain, 5-FOA growth OD615, 2 d; at 50 µM; stronger effect = higher value
Compound,growth inhibition [1],growth inhibition [2],viability increase [3],viability [4],inhibition [5],RAM network inhibition [6]
CCSc1nsc(SCC)c1C(N)=O,-3.27%,-11.2%,-1.55%,102%,0.83%,1.14%
O=C(Oc1ccc(Cl)cc1)N1CCCCC1,-8.34%,3.42%,0.94%,103%,-0.1%,4.56%
CN(C)c1ccc(NC(=S)c2ccccn2)cc1,4.71%,-11.2%,-8.3%,47.2%,1.82%,3.01%
CC(Oc1ccc(Cl)cc1)C(=O)Nc1nccs1 (stereo not given),-5.8%,-5.78%,-1.86%,87%,1.31%,2.7%
CCOc1cc(C2NC(=O)NC(C)=C2C(=O)OC(C)CC)cc(Br)c1O (stereo not given),-4.09%,-10.5%,-1.01%,91.2%,2.17%,2.16%
CCC(C)(C(=O)NC1CCCC1)N(C(=O)CNC(C)=O)c1ccccc1 (stereo not given),-11.6%,-1.64%,-1.96%,98.3%,3.23%,3.45%
CC(c1ccccc1F)n1cc(C(=O)NCCc2ccco2)nn1 (stereo not given),-12.9%,-9.79%,-4.02%,76.3%,0.72%,0.46%
CCc1c(C)sc(NC(=O)C2CCCCC2C(=O)O)c1C(N)=O (stereo not given),15.1%,25.8%,-4%,101%,1.77%,9.48%
COc1ccc(-c2nc(SC)n(C)c(=O)c2C#N)cc1OC,-6.31%,-12.2%,-4.81%,87.9%,0.12%,9.22%
N#Cc1ccc(Sc2nc3ccccc3[nH]2)cc1C#N,-7.23%,4.58%,-5.02%,89.8%,2.44%,1.9%
COc1ccc(C2CC(=O)C(C=NCCO)=C(O)C2)cc1OC (stereo not given),-5.79%,4.22%,1.21%,105%,-0.07%,-0.41%
CCN(CC)S(=O)(=O)c1ccc2oc(C(=O)NCc3ccc(F)cc3)c(C)c2c1,-10.9%,12.4%,-6.59%,60.6%,1.37%,7.7%
CCC(=O)Nc1sc2c(c1C#N)CC(C)(C)NC2(C)C,-7.39%,-4.29%,0.09%,100%,1.89%,0.46%
CCOC(=O)N1CCN(S(=O)(=O)c2cc(Br)cc3c2N(C(=O)C2CC2)CC3)CC1,-3.63%,7.68%,-1.65%,99.5%,0.715%,5.87%
CCNC(=O)CN(C1CCCCC1)S(=O)(=O)c1ccc(F)cc1,-8.23%,-2.66%,-2.01%,91%,3.43%,-0.15%
O=C(NCc1ccco1)C1CCN(C(=O)Cc2ccccc2)CC1,-8.46%,4.75%,-3.71%,102%,1.32%,3.59%
CCNc1nc(Oc2ccc(C(=O)OCC)cc2)nc(SC)n1,-5.11%,1.57%,-1.58%,78.9%,2.05%,2.82%
Cn1c(=O)oc2cc(S(=O)(=O)N3CCCC(C(=O)NCc4ccc5c(c4)OCO5)C3)ccc21 (stereo not given),-7.5%,6.97%,-7.5%,36.4%,3.25%,8.39%
CCC(=O)N1CCc2cc(Br)cc(S(=O)(=O)NCc3ccco3)c21,-4%,-12.8%,-5.07%,96.8%,1.7%,1.85%
COc1cc2c(cc1NC(=O)c1ccco1)CCCC2,3.87%,-4.68%,-6.9%,81.1%,2.06%,2.56%

Compound,growth inhibition [1],growth inhibition [2],viability increase [3],viability [4],inhibition [5],RAM network inhibition [6]
CCCC(=O)c1cc(F)c(N2CCN(CCC#N)CC2)cc1C,-9.06%,-15.5%,-0.66%,93.6%,2.97%,3.23%
CCCn1c(C(C)NC(=O)c2ccccc2)nc2ccccc21 (stereo not given),-8.46%,-6.87%,-2.18%,97.6%,2.92%,5.38%
CCN(Cc1ccccc1)S(=O)(=O)c1ccc(C(=O)Nc2nnc(C3CC3)o2)cc1,-5.06%,-18.6%,-4.27%,22.8% (active),2.35%,5.05%
Cc1cc(OCCCCCNCCO)ccc1Cl,-5.31%,-3.71%,-4.62%,78%,2.05%,1.6%
CCOC(=O)N1CCN(C(=O)c2oc3ccc(S(=O)(=O)N4CCOCC4)cc3c2C)CC1,-6.53%,-12.6%,-4.64%,99.9%,2.71%,4.61%
CC(C)CC(NC(=O)C1CCC(C)CC1)C(=O)Nc1cccnc1 (stereo not given),-8.21%,-12.6%,-3.68%,89.5%,0.035%,0.05%
CCN(CC)C(=O)c1cn(C)c(=O)c2cc(OC)c(OC)cc12,-12.1%,-8.38%,-4.4%,98.8%,0.515%,-1.59%
CCOC(=O)C1CCN(S(=O)(=O)c2cc(Br)cc3c2N(C(=O)C2CC2)CC3)CC1,-12.9%,-13.7%,-1.73%,96.5%,1.68%,1.38%
O=C1CC(c2ccccc2)c2cc(O)ccc2O1 (stereo not given),-23.7%,-23%,3.84%,69.2%,1.45%,2.58%
COc1cccc(OCCOc2cccc(/C=N/n3cnnc3)c2)c1,6.03%,21.9%,-2.71%,95.8%,1.62%,0.36%
O=C(Nc1ccc(S(=O)(=O)N2CCOCC2)cc1)C1COc2ccccc2O1 (stereo not given),-6.88%,-3.29%,-1.63%,104%,0.055%,1.34%
CCOC(=O)c1c(O)c2c(n(Cc3ccco3)c1=O)CCCC2,-8.59%,4.38%,-0.86%,102%,-0.075%,-1.18%
CCOc1ccc(S(=O)(=O)N(C)c2ccc(OCC(=O)Nc3ccc4[nH]c(=O)[nH]c4c3)cc2)cc1,-7.61%,-11.1%,-4.94%,94.1%,0.8%,7.12%
Cc1noc(C)c1C(=O)NCCCc1ccccc1,-4.23%,-7.88%,-1.07%,103%,0.62%,0.21%
O=C1N=C(c2ccccc2)C(c2ccccc2)N1 (stereo not given),-9.57%,0.595%,-3.35%,90.8%,1.23%,1.06%
CCS(=O)(=O)N1CCN(C(=O)c2cccs2)CC1,-9.68%,-12.3%,-1.23%,100%,3.8%,-0.05%
CC(Oc1ccc(Cl)cc1Cl)C(=O)NCc1ccncc1 (stereo not given),-10.3%,-7.06%,-4.17%,89.1%,1.26%,1.89%
Cc1cc2ccccc2c(=O)n1CC(=O)NCC(=O)N(C)Cc1ccccc1,-10.2%,-4.71%,-0.97%,98.6%,0.475%,5.32%
CN1CCN(C(=O)c2c(NC(=O)c3ccco3)sc3c2CCC(C(C)(C)C)C3)CC1 (stereo not given),-11.3%,1.13%,-2.04%,79.9%,-0.17%,0.15%
C=CCn1c(SC(CCO)C(=O)NCc2ccco2)nc2sc3c(c2c1=O)CCC3 (stereo not given),-8.84%,0.375%,-5.67%,84.7%,1.2%,5.12%
